ChEMBL document CHEMBL2331153, “Structural investigation and biological activity of sesquiterpene lactones from the traditional Chinese herb Inula racemosa” (J Nat Prod, 2013)
Values after ≈ are worked out from the molar mass of the structure shown. Active and inactive are the calls of the source. No cut-off for these calls is given here.

What was measured:
Format in all cases: functional, cell-based
A549 = test: Antiproliferative activity against human A549 cells assessed as inhibition of cell proliferation after 72 hrs by CCK8 assay; settings: A549, 72 h
Procedure, shortened: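 A549 cells grown in RPMI 1640 with 10% FBS and penicillin/streptomycin at 37 °C, 5% CO2. Cells adhered overnight, then treated with compound for 72 h. CCK-8 added for 2 h at 37 °C, absorbance read at 450 nm. Mitomycin served as positive control. Run in duplicate.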

HepG2 = test: Antiproliferative activity against human HepG2 cells assessed as inhibition of cell proliferation after 72 hrs by CCK8 assay; settings: HepG2, 72 h
Procedure, shortened: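 HepG2 cells maintained in DMEM with 10% FBS and penicillin/streptomycin at 37 °C, 5% CO2. After overnight adherence, compound exposure lasted 72 h. Viable cells detected with CCK-8 (2 h incubation) by absorbance at 450 nm. Positive control was mitomycin. Assays in duplicate.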

HT-1080 = test: Antiproliferative activity against human HT1080 cells assessed as inhibition of cell proliferation after 72 hrs by CCK8 assay; settings: HT-1080, 72 h
Procedure, shortened: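 HT1080 fibrosarcoma cells cultured in alpha-MEM with 10% FBS and penicillin/streptomycin, 37 °C, 5% CO2. Seeded, allowed to adhere overnight, then incubated with compound for 72 h. CCK-8 added for 2 h, then A450 read. Mitomycin was the positive control. Duplicate experiments.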

HUVEC [1] = test: Antiangiogenic activity against human HUVEC assessed as inhibition of endothelial cell tube formation at 1 ug/ml after 22 hrs by Matrigel assay
Procedure, shortened: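 HUVECs (passages 2–6) seeded at 25 000 cells/well onto a Matrigel layer and exposed to compound for 22 h; images taken 22 h after plating at ×40. Capillary tube formation scored as total length of capillary structures in two representative fields per experiment. Colchicine served as positive control.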

HUVEC [2] = test: Antiproliferative activity against human HUVEC assessed as inhibition of cell proliferation after 72 hrs by CCK8 assay
Procedure, shortened: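 HUVECs at passages 2–6 grown in endothelial cell medium with 0.03 mg/mL endothelial cell growth supplement, 10% FBS, 0.1 mg/mL heparin and penicillin/streptomycin. Cells adhered overnight, then compound added for 72 h at 37 °C, 5% CO2. CCK-8 added for 2 h and absorbance read at 450 nm. Mitomycin positive control; duplicates.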

| Compound | IC50 (A549) | IC50 (HepG2) | IC50 (HT-1080) | inhibition (HUVEC [1]) | IC50 (HUVEC [2]) |
| --- | --- | --- | --- | --- | --- |
| C[C@@H]1C2=C[C@H]3[C@@H](C[C@@]2(C)CC[C@@H]1O)OC(=O)[C@@H]3C | > 50 µg/mL | > 50 µg/mL | > 50 µg/mL |  |  |
| C[C@H]1CCC[C@]2(C)C[C@H]3OC(=O)[C@](C)(O)[C@H]3C=C12 | > 50 µg/mL | > 50 µg/mL | > 50 µg/mL |  |  |
| C[C@@H]1C(=O)O[C@@H]2C[C@@]3(C)C[C@@H](O)C[C@H](C)C3=C[C@H]12 | 24.8 µg/mL (≈ 99.1 µM) | 26.1 µg/mL (≈ 104 µM) | 20.1 µg/mL (≈ 80.3 µM) |  |  |
| C=C1C[C@H](O)C[C@]2(C)C[C@H]3OC(=O)[C@@H](C)[C@H]3C[C@@H]12 | > 50 µg/mL | > 50 µg/mL | > 50 µg/mL |  |  |
| C=C1C[C@H](O)C[C@]2(C)C[C@H]3OC(=O)[C@H](C)[C@H]3C[C@@H]12 | > 50 µg/mL | > 50 µg/mL | > 50 µg/mL |  |  |
| C[C@@H]1C(=O)O[C@@H]2C[C@@]3(C)CCC[C@H](C)C3=C[C@H]12 | 24.8 µg/mL (≈ 106 µM) | > 50 µg/mL | > 50 µg/mL |  |  |
| CC1=C2C[C@@H]3[C@H](C)C(=O)O[C@@H]3C[C@@]2(C)CCC1=O | 22.5 µg/mL (≈ 90.8 µM) | > 50 µg/mL | > 50 µg/mL |  |  |
| C=C1C(=O)O[C@@H]2C[C@@]3(C)CCC[C@H](C)[C@@]34O[C@H]4[C@H]12 | 1.59 µg/mL (≈ 6.4 µM) | 2.73 µg/mL (≈ 11 µM) | 1.32 µg/mL (≈ 5.32 µM) |  |  |
| C=C1C(=O)O[C@@H]2C[C@@]3(C)CCC[C@]4(CO4)[C@@H]3C[C@H]12 | 2.65 µg/mL (≈ 10.7 µM) | 3.78 µg/mL (≈ 15.2 µM) | 3.51 µg/mL (≈ 14.1 µM) |  |  |
| C[C@@H]1C(=O)O[C@@H]2C[C@@]3(C)CCC[C@]4(CO4)[C@@H]3C[C@H]12 | > 50 µg/mL | > 50 µg/mL | > 50 µg/mL |  |  |
| C=C1C(=O)O[C@@H]2C[C@@]3(C)CCCC(C)=C3C[C@H]12 [ALLOALANTOLACTONE] | 2.67 µg/mL (≈ 11.5 µM) | 3.57 µg/mL (≈ 15.4 µM) | 3.87 µg/mL (≈ 16.7 µM) |  |  |

Second part, led by results:

| IC50 (A549) | IC50 (HepG2) | IC50 (HT-1080) | Compound | inhibition (HUVEC [1]) | IC50 (HUVEC [2]) |
| --- | --- | --- | --- | --- | --- |
| 16.2 µg/mL (≈ 64.8 µM) | 25.3 µg/mL (≈ 101 µM) | 17.4 µg/mL (≈ 69.5 µM) | C[C@@H]1C(=O)O[C@@H]2C[C@@]3(C)CCC[C@H](C)[C@@]34O[C@H]4[C@H]12 [DIHYDROEPOXYALANTOLACTONE] |  |  |
| > 50 µg/mL | > 50 µg/mL | > 50 µg/mL | C=C1CCC[C@]2(C)C[C@H]3OC(=O)[C@@H](C)[C@H]3C[C@@H]12 [DIHYDROISOALANTOLACTONE] |  |  |
| 0.55 µg/mL (≈ 2.37 µM) | 1.3 µg/mL (≈ 5.6 µM) | 0.696 µg/mL (≈ 3 µM) | C=C1C(=O)O[C@@H]2C[C@@]3(C)CCC[C@H](C)C3=C[C@H]12 [HELENINE] | Active | 2.4 µg/mL (≈ 10.3 µM) |
| 0.38 µg/mL (≈ 1.64 µM) | 1.77 µg/mL (≈ 7.62 µM) | 0.795 µg/mL (≈ 3.42 µM) | C=C1C(=O)O[C@@H]2C[C@@]3(C)CCCC(=C)[C@@H]3C[C@H]12 [ISOALANTOLACTONE] | Active | 2.5 µg/mL (≈ 10.8 µM) |
| 1.47 µg/mL (≈ 5.92 µM) | 4.19 µg/mL (≈ 16.9 µM) | 2.44 µg/mL (≈ 9.83 µM) | C=C1C(=O)O[C@@H]2C[C@@]3(C)CC[C@@H](O)C(=C)[C@@H]3C[C@H]12 [ISOTELEKIN] |  |  |
| 16.2 µg/mL (≈ 65.3 µM) | 31.2 µg/mL (≈ 126 µM) | 28.5 µg/mL (≈ 115 µM) | C[C@@H]1CCC[C@]2(C)C[C@@H]3OC(=O)C(CO)=C3C=C12 [MACROPHYLLILACTONE E] |  |  |
| 0.54 µg/mL (≈ 1.62 µM) | 0.14 µg/mL (≈ 0.419 µM) | 0.15 µg/mL (≈ 0.449 µM) | CO[C@@]12[C@H](COC(N)=O)C3=C(C(=O)C(C)=C(N)C3=O)N1C[C@@H]1N[C@@H]12 [MITOMYCIN] |  |  |
| 1.51 µg/mL (≈ 6.03 µM) | 2.76 µg/mL (≈ 11 µM) | 1.88 µg/mL (≈ 7.51 µM) | C=C1C(=O)O[C@@H]2C[C@@]3(C)CCC[C@H](C)[C@]3(O)C[C@H]12 [RACEMOSALACTONE A] |  |  |
| 37.3 µg/mL (≈ 124 µM) | > 50 µg/mL | > 50 µg/mL | C[C@@H]1C2=C[C@H]3[C@@H](C[C@@]2(C)CC[C@@H]1O)OC(=O)[C@@]3(O)CCl [RACEMOSALACTONE B] |  |  |
| 27.8 µg/mL (≈ 111 µM) | > 50 µg/mL | > 50 µg/mL | C[C@@H]1C(=O)O[C@@H]2C[C@@]3(C)CCC[C@H](C)C3=C[C@]12O [RACEMOSALACTONE C] |  |  |
| > 50 µg/mL | > 50 µg/mL | > 50 µg/mL | C=C1C[C@H](O)C[C@]2(C)C[C@H]3OC(=O)[C@](C)(O)[C@H]3C[C@@H]12 [RACEMOSALACTONE D] |  |  |
| 38.6 µg/mL (≈ 154 µM) | > 50 µg/mL | > 50 µg/mL | C[C@H]1C(=O)O[C@@H]2CC3=C[C@@H](O)C[C@H](C)[C@@]3(C)C[C@@H]21 [RACEMOSALACTONE E] |  |  |
| 4.27 µg/mL (≈ 17.2 µM) | 8.14 µg/mL (≈ 32.8 µM) | 3.5 µg/mL (≈ 14.1 µM) | C=C1C(=O)O[C@@H]2C[C@@]3(C)CCCC(=C)[C@]3(O)C[C@H]12 [TELEKIN] |  |  |
